Reference: ChEMBL document CHEMBL3525985, “Regiospecificity and stereospecificity of human UDP-glucuronosyltransferases in the glucuronidation of estriol, 16-epiestriol, 17-epiestriol, and 13-epiestradiol” (Drug Metab Dispos, 2013)
Blank lines part the entries; values can stand above or below the molecule they belong to.

Experiments:
Assay type in all cases: ADME
[1] = Drug metabolism in human intestine microsomes assessed as 17-epiestriol-3-glucuronide formation after 15 to 60 mins by Michaelis-Menten equation analysis in presence of UDPGA
In short: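 Pooled human intestine microsomes (6 donors), 0.5 or 10 µg, with alamethicin at 5% of total protein. Incubated with 50 mM phosphate pH 7.4, 10 mM MgCl₂, 5 mM UDPGA and 10% DMSO for 15–60 min at 37°C. Each glucuronide regioisomer quantified by HPLC, in triplicate, with substrate consumption at or below 10%.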

[2] = biological target: T1, UDP-glucuronosyltransferase 1A10 (Homo sapiens, UniProt Q9HAW8); assay: Drug metabolism assessed as recombinant human C-terminal His-tagged UGT1A10-mediated 17-epiestriol-3-glucuronide formation at 200 uM after 15 to 60 mins by HPLC analysis in presence of UDPGA; settings: recombinant enzyme
T1 sequence (Q9HAW8 whole entry): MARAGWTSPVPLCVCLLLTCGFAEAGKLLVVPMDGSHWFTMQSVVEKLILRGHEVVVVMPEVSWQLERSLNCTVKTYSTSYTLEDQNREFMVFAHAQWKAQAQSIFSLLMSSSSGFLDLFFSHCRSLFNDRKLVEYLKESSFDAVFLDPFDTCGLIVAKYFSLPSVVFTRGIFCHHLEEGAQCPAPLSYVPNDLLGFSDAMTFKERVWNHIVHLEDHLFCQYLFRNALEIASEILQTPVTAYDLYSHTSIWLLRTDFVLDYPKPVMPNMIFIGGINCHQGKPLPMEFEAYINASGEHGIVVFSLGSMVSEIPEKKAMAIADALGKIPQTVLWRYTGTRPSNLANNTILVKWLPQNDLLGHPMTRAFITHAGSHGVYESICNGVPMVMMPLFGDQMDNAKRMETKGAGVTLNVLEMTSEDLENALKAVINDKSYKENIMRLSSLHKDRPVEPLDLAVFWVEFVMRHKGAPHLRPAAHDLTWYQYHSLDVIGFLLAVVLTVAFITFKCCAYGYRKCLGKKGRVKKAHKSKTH
In short: (§1)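 Screening at a single substrate concentration of 200 μM, in triplicate. The reaction used 5 or 50 µg of UGT-enriched insect cell membranes in 50 mM phosphate pH 7.4 with 10 mM MgCl₂ and 5 mM UDPGA, 10% final DMSO. Incubation was 15–60 min at 37°C. Perchloric acid stopped the reaction and supernatants were analysed by HPLC. Controls lacked UDPGA. Rates were normalized to relative UGT expression level.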

[3] = biological target: T2, UDP-glucuronosyltransferase 2B7 (Homo sapiens, UniProt P16662); assay: Drug metabolism assessed as recombinant human C-terminal His-tagged UGT2B7-mediated 13-epiestradiol-17-glucuronide formation at 200 uM after 15 to 60 mins by HPLC analysis in presence of UDPGA; settings: recombinant enzyme; in short: as §1
T2 sequence (P16662 whole entry): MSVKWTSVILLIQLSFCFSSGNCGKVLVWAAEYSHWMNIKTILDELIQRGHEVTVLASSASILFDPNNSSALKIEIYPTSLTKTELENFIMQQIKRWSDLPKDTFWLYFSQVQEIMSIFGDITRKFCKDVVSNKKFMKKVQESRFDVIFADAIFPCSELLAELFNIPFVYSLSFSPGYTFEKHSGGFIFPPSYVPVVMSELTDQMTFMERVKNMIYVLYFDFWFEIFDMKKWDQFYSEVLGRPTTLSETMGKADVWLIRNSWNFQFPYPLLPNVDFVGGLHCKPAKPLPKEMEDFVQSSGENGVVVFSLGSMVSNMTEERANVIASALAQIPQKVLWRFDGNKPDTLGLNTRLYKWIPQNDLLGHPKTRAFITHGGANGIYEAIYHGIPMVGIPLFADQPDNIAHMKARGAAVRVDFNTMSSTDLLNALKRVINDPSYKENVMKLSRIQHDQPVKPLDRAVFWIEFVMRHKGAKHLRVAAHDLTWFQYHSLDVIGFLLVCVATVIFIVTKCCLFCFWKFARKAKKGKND

[4] = biological target: T3, UDP-glucuronosyltransferase 1A4 (Homo sapiens, UniProt P22310); assay: Drug metabolism assessed as recombinant human C-terminal His-tagged UGT1A4-mediated 16-epiestriol-16-glucuronide formation at 200 uM after 15 to 60 mins by HPLC analysis in presence of UDPGA; settings: recombinant enzyme; in short: as §1
T3 sequence (P22310 whole entry): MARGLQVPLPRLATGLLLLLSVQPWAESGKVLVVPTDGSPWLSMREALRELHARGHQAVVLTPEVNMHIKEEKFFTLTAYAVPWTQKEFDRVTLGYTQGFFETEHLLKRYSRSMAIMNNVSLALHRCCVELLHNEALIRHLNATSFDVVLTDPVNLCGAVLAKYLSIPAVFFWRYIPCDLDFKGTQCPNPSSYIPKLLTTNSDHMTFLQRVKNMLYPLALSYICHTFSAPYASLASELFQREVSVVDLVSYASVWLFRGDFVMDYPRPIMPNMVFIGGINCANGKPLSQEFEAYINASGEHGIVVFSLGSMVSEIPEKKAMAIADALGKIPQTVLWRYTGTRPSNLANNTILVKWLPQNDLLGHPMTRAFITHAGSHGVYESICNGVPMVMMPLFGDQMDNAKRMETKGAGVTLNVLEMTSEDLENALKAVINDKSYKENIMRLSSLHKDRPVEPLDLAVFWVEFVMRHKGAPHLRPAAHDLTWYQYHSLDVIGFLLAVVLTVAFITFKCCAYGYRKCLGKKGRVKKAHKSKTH

[5] = biological target: T4, UDP-glucuronosyltransferase 2B15 (Homo sapiens, UniProt P54855); assay: Drug metabolism assessed as recombinant human C-terminal […]-mediated estradiol-3-glucuronide/estradiol-17-glucuronide formation at 200 uM after 15 to 60 mins by HPLC analysis in presence of UDPGA; settings: recombinant enzyme
T4 sequence (P54855 whole entry): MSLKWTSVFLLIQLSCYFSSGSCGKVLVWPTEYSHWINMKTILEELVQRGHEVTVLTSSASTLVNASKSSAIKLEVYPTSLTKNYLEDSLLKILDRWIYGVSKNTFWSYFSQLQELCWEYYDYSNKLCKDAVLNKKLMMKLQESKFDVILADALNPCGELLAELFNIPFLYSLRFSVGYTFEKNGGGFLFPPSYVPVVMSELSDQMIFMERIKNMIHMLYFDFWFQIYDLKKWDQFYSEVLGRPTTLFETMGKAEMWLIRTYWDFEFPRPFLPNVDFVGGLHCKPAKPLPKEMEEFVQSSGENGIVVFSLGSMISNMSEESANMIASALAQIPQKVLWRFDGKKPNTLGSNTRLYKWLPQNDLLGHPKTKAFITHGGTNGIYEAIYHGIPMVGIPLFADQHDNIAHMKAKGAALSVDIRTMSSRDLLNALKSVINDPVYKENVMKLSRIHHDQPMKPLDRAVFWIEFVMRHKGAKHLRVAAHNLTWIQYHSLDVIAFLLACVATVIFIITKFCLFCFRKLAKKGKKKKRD

Km [1]: 251 µM
Vmax [1]: 1239 pmol/min/mg
Drug metabolism [2]: metabolite_detected
Structure (SMILES): C[C@]12CC[C@@H]3c4ccc(O)cc4CC[C@H]3[C@@H]1C[C@@H](O)[C@H]2O

Drug metabolism [3]: metabolite_detected
Structure (SMILES): C[C@@]12CC[C@@H]3c4ccc(O)cc4CC[C@H]3[C@@H]1CC[C@@H]2O

Drug metabolism [4]: metabolite_not_detected
Structure (SMILES): C[C@]12CC[C@@H]3c4ccc(O)cc4CC[C@H]3[C@@H]1C[C@H](O)[C@@H]2O [EPIESTRIOL]

Drug metabolism [5]: metabolite_detected
Structure (SMILES): C[C@]12CC[C@@H]3c4ccc(O)cc4CC[C@H]3[C@@H]1CC[C@@H]2O [ESTRADIOL]
